Source: ChEMBL document CHEMBL1154638, “14beta-Arylpropiolylamino-17-cyclopropylmethyl-7,8-dihydronormorphinones and related opioids. Further examples of pseudoirreversible mu opioid receptor antagonists” (J Med Chem, 2009)
Activity calls are given as the source filed them. The calls are words filed in the database; no cut-off is given here.

Assays:
[1] = target: Mu-type opioid receptor (Homo sapiens, UniProt P35372); test: Displacement of [3H]DAMGO from human recombinant mu opioid receptor expressed in CHO cells by liquid scintillation counting; type: cell-based
Chain of Mu-type opioid receptor (P35372 whole entry): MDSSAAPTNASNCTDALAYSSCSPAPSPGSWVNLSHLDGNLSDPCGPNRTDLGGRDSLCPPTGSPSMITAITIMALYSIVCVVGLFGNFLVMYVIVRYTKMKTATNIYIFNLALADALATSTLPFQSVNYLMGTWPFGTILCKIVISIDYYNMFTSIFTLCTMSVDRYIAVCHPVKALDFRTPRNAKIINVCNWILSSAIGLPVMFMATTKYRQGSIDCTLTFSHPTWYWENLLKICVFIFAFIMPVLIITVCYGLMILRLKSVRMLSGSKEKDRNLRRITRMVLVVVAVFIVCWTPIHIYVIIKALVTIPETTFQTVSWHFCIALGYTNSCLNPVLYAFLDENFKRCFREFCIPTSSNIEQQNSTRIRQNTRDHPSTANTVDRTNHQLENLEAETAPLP
In short: (§1)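 Competitive displacement binding uses membranes from CHO cells expressing recombinant human opioid receptors. Radioligands are [3H]DAMGO for mu and [3H]DPDPE for delta. Ki is reported in nM as the mean of two experiments, each run in triplicate.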

[2] = target: T1, Delta-type opioid receptor (Homo sapiens, UniProt P41143); test: Displacement of [3H]DPDPE from human recombinant delta opioid receptor expressed in CHO cells by liquid scintillation counting; type: cell-based; in short: as §1
T1 sequence (P41143 whole entry): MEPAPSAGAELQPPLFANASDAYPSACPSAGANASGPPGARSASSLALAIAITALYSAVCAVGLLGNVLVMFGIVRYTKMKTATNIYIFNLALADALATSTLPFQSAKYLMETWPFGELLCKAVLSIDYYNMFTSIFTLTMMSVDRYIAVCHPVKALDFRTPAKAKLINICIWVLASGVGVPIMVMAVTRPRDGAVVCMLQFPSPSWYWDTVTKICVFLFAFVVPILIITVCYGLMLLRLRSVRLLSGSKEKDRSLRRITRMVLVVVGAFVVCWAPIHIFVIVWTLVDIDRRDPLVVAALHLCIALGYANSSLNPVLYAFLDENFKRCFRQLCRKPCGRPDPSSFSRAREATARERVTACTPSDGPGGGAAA

[3] = target: T2, Kappa-type opioid receptor (Homo sapiens, UniProt P41145); test: Displacement of [3H]U69593 from human recombinant kappa opioid receptor expressed in CHO cells by liquid scintillation counting; type: cell-based
T2 sequence (P41145 whole entry): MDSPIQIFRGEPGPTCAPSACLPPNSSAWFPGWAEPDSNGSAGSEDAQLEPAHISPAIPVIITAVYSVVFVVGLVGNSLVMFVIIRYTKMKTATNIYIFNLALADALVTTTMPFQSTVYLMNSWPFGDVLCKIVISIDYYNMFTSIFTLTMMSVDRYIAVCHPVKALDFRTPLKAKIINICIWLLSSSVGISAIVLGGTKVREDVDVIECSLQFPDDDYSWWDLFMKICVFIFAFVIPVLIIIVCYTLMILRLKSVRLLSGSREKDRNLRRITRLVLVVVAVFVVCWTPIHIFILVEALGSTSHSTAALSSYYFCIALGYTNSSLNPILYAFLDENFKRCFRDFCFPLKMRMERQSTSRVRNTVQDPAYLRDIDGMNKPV

[4] = target: T2, Kappa-type opioid receptor; test: Agonist activity at human kappa opioid receptor expressed in CHO cells assessed as [35S]GTPgammaS binding; type: functional, cell-based
In short: (§2)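 Membranes from CHO cells transfected with individual recombinant human opioid receptors (mu, delta or kappa). Ligand-stimulated [35S]GTPγS binding is measured at each receptor type, for agonist stimulation and for antagonism. At kappa, agonist efficacy is expressed as % stimulation relative to U69593, alongside EC50.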

[5] = target: T1, Delta-type opioid receptor; test: Agonist activity at human delta opioid receptor expressed in CHO cells assessed as [35S]GTPgammaS binding; type: functional, cell-based; in short: as §2
[6] = target: T1, Delta-type opioid receptor; test: Agonist activity at human delta opioid receptor expressed in CHO cells assessed as [35S]GTPgammaS binding relative to DPDPE; type: functional, cell-based; in short: as §2
[7] = target: T2, Kappa-type opioid receptor; test: Agonist activity at human kappa opioid receptor expressed in CHO cells assessed as [35S]GTPgammaS binding relative to U69593; type: functional, cell-based; in short: as §2
[8] = test system: Mus musculus; test: Antinociceptive activity in Swiss mouse assessed as tail withdrawal response at 3.2 mg/kg, ip by warm-water tail-withdrawal assay; type: functional, organism-based; design: dose 3.2 mg/kg
In short: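 Mouse warm-water (50 °C) tail-withdrawal assay. Compound was given across a dose range, and antinociception was expressed as a percentage of the maximum possible effect.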

[9] = test system: Mus musculus; test: Antinociceptive activity in Swiss mouse assessed as inhibition of acetic acid-induced writhing at 0.32 mg/kg, ip by writhing assay; type: functional, organism-based; design: dose 0.32 mg/kg
[10] = test system: Mus musculus; test: Antinociceptive activity in Swiss mouse assessed as inhibition of acetic acid-induced writhing at 0.32 mg/kg, ip by writhing assay in presence of mu opioid receptor antagonist M-CAM; type: functional, organism-based; design: dose 0.32 mg/kg
[11] = test system: Mus musculus; test: Antinociceptive activity in Swiss mouse assessed as inhibition of acetic acid-induced writhing at 0.32 mg/kg, ip by writhing assay in presence of delta opioid receptor antagonist naltrindole; type: functional, organism-based; design: dose 0.32 mg/kg
[12] = test system: Mus musculus; test: Antinociceptive activity in Swiss mouse assessed as inhibition of acetic acid-induced writhing at 0.32 mg/kg, ip by writhing assay in presence of kappa opioid receptor antagonist norBNI; type: functional, organism-based; design: dose 0.32 mg/kg
[13] = test system: Mus musculus; test: Antinociceptive activity in Swiss mouse assessed as tail withdrawal response at 100 mg/kg, ip after […] by warm-water tail-withdrawal assay; type: functional; conditions: route intraperitoneal
[14] = test system: Mus musculus; test: Antinociceptive activity in Swiss mouse assessed as tail withdrawal response at 100 mg/kg, ip after 3 days by warm-water tail-withdrawal assay; type: functional; conditions: route intraperitoneal
[15] = test system: Mus musculus; test: Antinociceptive activity in Swiss mouse assessed as tail withdrawal response at 100 mg/kg, ip after 30 mins by warm-water tail-withdrawal assay; type: functional; conditions: route intraperitoneal
[16] = test system: Mus musculus; test: Antinociceptive activity against acetic acid-induced writhing in Swiss mouse assessed as reversal of mu opioid receptor agonist morphine response at 3.2 mg/kg, ip by writhing assay; type: functional, organism-based; design: dose 3.2 mg/kg
In short: (§3)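 Mouse abdominal stretch assay. […] Stretches were counted, with saline as vehicle. Statistics used one-way ANOVA with Dunnett's post hoc test versus agonist alone and versus test ligand alone.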

[17] = test system: Mus musculus; type: functional, organism-based; design: dose 3.2 mg/kg; conditions: Swiss, 3.2 mg/kg
[18] = test system: Mus musculus; test: Antinociceptive activity against acetic acid-induced writhing in Swiss mouse assessed as reversal of […] response at 3.2 mg/kg, ip by writhing assay; type: functional, organism-based; design: dose 3.2 mg/kg; in short: as §3
[19] = test system: Mus musculus; test: Antinociceptive activity against acetic acid-induced writhing in Swiss mouse assessed as reversal of mu opioid receptor agonist morphine response at 1 mg/kg, ip by writhing assay; type: functional, organism-based; design: dose 1 mg/kg
[20] = test system: Mus musculus; type: functional, organism-based; design: dose 1 mg/kg; conditions: Swiss, 1 mg/kg
[21] = test system: Mus musculus; test: Antinociceptive activity against acetic acid-induced writhing in Swiss mouse assessed as reversal of […] response at 1 mg/kg, ip by writhing assay; type: functional, organism-based; design: dose 1 mg/kg
[22] = Displacement of [3H]DPDPE from human recombinant delta opioid receptor expressed in CHO cells by liquid scintillation counting

SMILES	Ki [1] [nM]	Ki [2] [nM]	Ki [3] [nM]	EC50 [4] [nM]	Activity [7] [%]	further results
COc1ccc2c3c1O[C@H]1C(=O)CC[C@@]4(NC(=O)C#Cc5ccccc5)[C@@H](C2)N(CC2CC2)CC[C@]314	1.46	28.3	7.86	3.18	77	EC50 [5]: 75.1 nM; Activity [6]: 47%; Activity [8]: Active; Activity [9]: Active; Activity [10]: inactive; Activity [11]: Active; Activity [12]: Active
O=C(C#Cc1ccccc1)N[C@@]12CCC(=O)[C@@H]3Oc4c(O)ccc5c4[C@@]31CCN(CC1CC1)[C@@H]2C5	1.31	1.6	1.12	0.3	21	Activity [13]: 0%
O=C1CC[C@@]2(NCC#Cc3ccc(Cl)cc3)[C@H]3Cc4ccc(O)c5c4[C@@]2(CCN3CC2CC2)[C@H]1O5	0.97	3.26	2.89	–	–	–
O=C(C#Cc1ccc(Cl)cc1)N[C@@]12CCC(=O)[C@@H]3Oc4c(O)ccc5c4[C@@]31CCN(CC1CC1)[C@@H]2C5	3.75	5.41	2.73	–	–	Activity [14]: 20%; Activity [15]: 0%; Activity [16]: Active; Activity [17]: Active; Activity [18]: Active; Activity [19]: Active; Activity [20]: Active; Activity [21]: Active
COc1ccc2c3c1O[C@H]1C(=O)CC[C@@]4(NCC#Cc5ccc(Cl)cc5)[C@@H](C2)N(CC2CC2)CC[C@]314	9.68	136	74.4	–	–	–
COc1ccc2c3c1O[C@H]1C(=O)CC[C@@]4(NC/C=C/c5ccc(Cl)cc5)[C@@H](C2)N(CC2CC2)CC[C@]314	0.7	–	53.6	–	–	Ki [22]: 44.5 nM
COc1ccc2c3c1O[C@H]1C(=O)CC[C@@]4(NC(=O)C#Cc5ccc(Cl)cc5)[C@@H](C2)N(CC2CC2)CC[C@]314	7.43	65.2	13.7	20	25	Activity [15]: 0%
